Assay results: ChEMBL document CHEMBL4689842, “EUbOPEN Chemogenomics Library wave 1” (2021)

Test system: Fibroblast
Assay: Multiplex assay against human fibroblast
Type: toxicity, cell-based
In short: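 Hoechst33342, BioTracker Green Microtubule Cytoskeleton Dye, MitoTracker Red and Annexin V Alexa Fluor 680 were added to live cells at seeding, and imaging on a CQ1 microscope at 37°C and 5% CO2 followed compound addition. Gating by CellPathfinder machine learning separated cells into Hoechst high-intensity objects or normal cells, then normal cells into healthy, pyknosed or fragmented nuclei, then pyknosed cells into mitotic or apoptotic. Per cents of healthy-nucleus cells are reported for the tubulin, mitochondrial-mass and membrane-permeability phenotypes.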

[1] = 12 h, 1 µM, compound concentration 1 uM, replicate 1
[2] = 12 h, 1 µM, compound concentration 1 uM, replicate 2
[3] = 12 h, 10 µM, compound concentration 10 uM, replicate 1
[4] = 12 h, 10 µM, compound concentration 10 uM, replicate 2
[5] = 24 h, 1 µM, compound concentration 1 uM, replicate 1
[6] = 24 h, 1 µM, compound concentration 1 uM, replicate 2
[7] = 24 h, 10 µM, compound concentration 10 uM, replicate 1
[8] = 24 h, 10 µM, compound concentration 10 uM, replicate 2
[9] = 48 h, 1 µM, compound concentration 1 uM, replicate 1
[10] = 48 h, 1 µM, compound concentration 1 uM, replicate 2
[11] = 48 h, 10 µM, compound concentration 10 uM, replicate 1
[12] = 48 h, 10 µM, compound concentration 10 uM, replicate 2

SMILES: C=C1/C(=C\C=C2/CCC[C@]3(C)[C@@H]([C@H](C)/C=C/[C@H](C)C(C)C)CC[C@@H]23)C[C@@H](O)C[C@@H]1O [DOXERCALCIFEROL]
- Population Apoptotic (%) [1]: 63%
- Population Fragmented Nuclei (%) [1]: 23%
- Population Healthy Nuclei (%) [1]: 33%
- Population Hoechst High Intensity Objects (%) [1]: 10%
- Population Membrane Permeable-Phenotype (%) [1]: 10%
- Population Mitochondria Different-Phenotype (%) [1]: 0%
- Population Mitotic Cells (%) [1]: 36%
- Population Normal (%) [1]: 89%
- Population Pyknosed Nuclei (%) [1]: 42%
- Population Tubulin-Different-Phenotype (%) [1]: 14%
- Total Cell Count [1]: 94
- Population Apoptotic (%) [2]: 40%
- Population Fragmented Nuclei (%) [2]: 1%
- Population Healthy Nuclei (%) [2]: 90%
- Population Hoechst High Intensity Objects (%) [2]: 1%
- Population Membrane Permeable-Phenotype (%) [2]: 5%
- Population Mitochondria Different-Phenotype (%) [2]: 14%
- Population Mitotic Cells (%) [2]: 60%
- Population Normal (%) [2]: 98%
- Population Pyknosed Nuclei (%) [2]: 8%
- Population Tubulin-Different-Phenotype (%) [2]: 9%
- Total Cell Count [2]: 111
- Population Apoptotic (%) [3]: 30%
- Population Fragmented Nuclei (%) [3]: 72%
- Population Healthy Nuclei (%) [3]: 21%
- Population Hoechst High Intensity Objects (%) [3]: 11%
- Population Membrane Permeable-Phenotype (%) [3]: 4%
- Population Mitochondria Different-Phenotype (%) [3]: 15%
- Population Mitotic Cells (%) [3]: 69%
- Population Normal (%) [3]: 88%
- Population Pyknosed Nuclei (%) [3]: 5%
- Population Tubulin-Different-Phenotype (%) [3]: 28%
- Total Cell Count [3]: 247
- Population Apoptotic (%) [4]: 0%
- Population Fragmented Nuclei (%) [4]: 27%
- Population Healthy Nuclei (%) [4]: 67%
- Population Hoechst High Intensity Objects (%) [4]: 6%
- Population Membrane Permeable-Phenotype (%) [4]: 2%
- Population Mitochondria Different-Phenotype (%) [4]: 21%
- Population Mitotic Cells (%) [4]: 100%
- Population Normal (%) [4]: 93%
- Population Tubulin-Different-Phenotype (%) [4]: 13%
- Total Cell Count [4]: 61
- Population Apoptotic (%) [5]: 38%
- Population Fragmented Nuclei (%) [5]: 18%
- Population Healthy Nuclei (%) [5]: 48%
- Population Hoechst High Intensity Objects (%) [5]: 10%
- Population Membrane Permeable-Phenotype (%) [5]: 22%
- Population Mitochondria Different-Phenotype (%) [5]: 2%
- Population Mitotic Cells (%) [5]: 61%
- Population Normal (%) [5]: 89%
- Population Pyknosed Nuclei (%) [5]: 34%
- Population Tubulin-Different-Phenotype (%) [5]: 27%
- Total Cell Count [5]: 112
- Population Apoptotic (%) [6]: 42%
- Population Fragmented Nuclei (%) [6]: 5%
- Population Healthy Nuclei (%) [6]: 86%
- Population Hoechst High Intensity Objects (%) [6]: 4%
- Population Membrane Permeable-Phenotype (%) [6]: 4%
- Population Mitochondria Different-Phenotype (%) [6]: 7%
- Population Mitotic Cells (%) [6]: 57%
- Population Normal (%) [6]: 95%
- Population Pyknosed Nuclei (%) [6]: 8%
- Population Tubulin-Different-Phenotype (%) [6]: 14%
- Total Cell Count [6]: 157
- Population Apoptotic (%) [7]: 69%
- Population Fragmented Nuclei (%) [7]: 55%
- Population Healthy Nuclei (%) [7]: 36%
- Population Hoechst High Intensity Objects (%) [7]: 9%
- Population Membrane Permeable-Phenotype (%) [7]: 12%
- Population Mitochondria Different-Phenotype (%) [7]: 6%
- Population Mitotic Cells (%) [7]: 30%
- Population Normal (%) [7]: 90%
- Population Pyknosed Nuclei (%) [7]: 8%
- Population Tubulin-Different-Phenotype (%) [7]: 9%
- Total Cell Count [7]: 304
- Population Apoptotic (%) [8]: 33%
- Population Fragmented Nuclei (%) [8]: 25%
- Population Healthy Nuclei (%) [8]: 70%
- Population Hoechst High Intensity Objects (%) [8]: 3%
- Population Membrane Permeable-Phenotype (%) [8]: 1%
- Population Mitochondria Different-Phenotype (%) [8]: 16%
- Population Mitotic Cells (%) [8]: 66%
- Population Normal (%) [8]: 96%
- Population Pyknosed Nuclei (%) [8]: 4%
- Population Tubulin-Different-Phenotype (%) [8]: 13%
- Total Cell Count [8]: 83
- Population Apoptotic (%) [9]: 66%
- Population Fragmented Nuclei (%) [9]: 22%
- Population Healthy Nuclei (%) [9]: 58%
- Population Hoechst High Intensity Objects (%) [9]: 18%
- Population Membrane Permeable-Phenotype (%) [9]: 21%
- Population Mitochondria Different-Phenotype (%) [9]: 3%
- Population Mitotic Cells (%) [9]: 33%
- Population Normal (%) [9]: 81%
- Population Pyknosed Nuclei (%) [9]: 18%
- Population Tubulin-Different-Phenotype (%) [9]: 35%
- Total Cell Count [9]: 118
- Population Apoptotic (%) [10]: 0%
- Population Fragmented Nuclei (%) [10]: 27%
- Population Healthy Nuclei (%) [10]: 72%
- Population Hoechst High Intensity Objects (%) [10]: 42%
- Population Membrane Permeable-Phenotype (%) [10]: 17%
- Population Mitochondria Different-Phenotype (%) [10]: 2%
- Population Mitotic Cells (%) [10]: 0%
- Population Normal (%) [10]: 57%
- Population Pyknosed Nuclei (%) [10]: 0%
- Population Tubulin-Different-Phenotype (%) [10]: 37%
- Total Cell Count [10]: 165
- Population Apoptotic (%) [11]: 86%
- Population Fragmented Nuclei (%) [11]: 33%
- Population Healthy Nuclei (%) [11]: 46%
- Population Hoechst High Intensity Objects (%) [11]: 12%
- Population Membrane Permeable-Phenotype (%) [11]: 23%
- Population Mitochondria Different-Phenotype (%) [11]: 0%
- Population Mitotic Cells (%) [11]: 13%
- Population Normal (%) [11]: 87%
- Population Pyknosed Nuclei (%) [11]: 19%
- Population Tubulin-Different-Phenotype (%) [11]: 2%
- Total Cell Count [11]: 351
- Population Apoptotic (%) [12]: 100%
- Population Fragmented Nuclei (%) [12]: 39%
- Population Healthy Nuclei (%) [12]: 59%
- Population Hoechst High Intensity Objects (%) [12]: 14%
- Population Mitochondria Different-Phenotype (%) [12]: 1%
- Population Mitotic Cells (%) [12]: 0%
- Population Normal (%) [12]: 85%
- Population Pyknosed Nuclei (%) [12]: 1%
- Population Tubulin-Different-Phenotype (%) [12]: 49%
- Total Cell Count [12]: 128

SMILES: C=CCn1c(=O)c2cnc(Nc3ccc(N4CCN(C)CC4)cc3)nc2n1-c1cccc(C(C)(C)O)n1 [ADAVOSERTIB]
- Population Apoptotic (%) [1]: 69%
- Population Fragmented Nuclei (%) [1]: 28%
- Population Healthy Nuclei (%) [1]: 62%
- Population Hoechst High Intensity Objects (%) [1]: 15%
- Population Membrane Permeable-Phenotype (%) [1]: 7%
- Population Mitochondria Different-Phenotype (%) [1]: 4%
- Population Mitotic Cells (%) [1]: 30%
- Population Normal (%) [1]: 84%
- Population Pyknosed Nuclei (%) [1]: 8%
- Population Tubulin-Different-Phenotype (%) [1]: 6%
- Total Cell Count [1]: 178
- Population Apoptotic (%) [2]: 50%
- Population Fragmented Nuclei (%) [2]: 48%
- Population Healthy Nuclei (%) [2]: 37%
- Population Hoechst High Intensity Objects (%) [2]: 35%
- Population Membrane Permeable-Phenotype (%) [2]: 9%
- Population Mitochondria Different-Phenotype (%) [2]: 19%
- Population Mitotic Cells (%) [2]: 50%
- Population Normal (%) [2]: 64%
- Population Pyknosed Nuclei (%) [2]: 14%
- Population Tubulin-Different-Phenotype (%) [2]: 19%
- Total Cell Count [2]: 87
- Population Apoptotic (%) [3]: 44%
- Population Fragmented Nuclei (%) [3]: 29%
- Population Healthy Nuclei (%) [3]: 46%
- Population Hoechst High Intensity Objects (%) [3]: 14%
- Population Membrane Permeable-Phenotype (%) [3]: 8%
- Population Mitochondria Different-Phenotype (%) [3]: 5%
- Population Mitotic Cells (%) [3]: 55%
- Population Normal (%) [3]: 85%
- Population Pyknosed Nuclei (%) [3]: 24%
- Population Tubulin-Different-Phenotype (%) [3]: 23%
- Total Cell Count [3]: 218
- Population Apoptotic (%) [4]: 75%
- Population Fragmented Nuclei (%) [4]: 55%
- Population Healthy Nuclei (%) [4]: 36%
- Population Hoechst High Intensity Objects (%) [4]: 41%
- Population Membrane Permeable-Phenotype (%) [4]: 17%
- Population Mitochondria Different-Phenotype (%) [4]: 23%
- Population Mitotic Cells (%) [4]: 25%
- Population Normal (%) [4]: 58%
- Population Pyknosed Nuclei (%) [4]: 8%
- Population Tubulin-Different-Phenotype (%) [4]: 35%
- Total Cell Count [4]: 81
- Population Apoptotic (%) [5]: 83%
- Population Fragmented Nuclei (%) [5]: 27%
- Population Healthy Nuclei (%) [5]: 60%
- Population Hoechst High Intensity Objects (%) [5]: 18%
- Population Membrane Permeable-Phenotype (%) [5]: 6%
- Population Mitochondria Different-Phenotype (%) [5]: 9%
- Population Mitotic Cells (%) [5]: 16%
- Population Normal (%) [5]: 81%
- Population Pyknosed Nuclei (%) [5]: 11%
- Population Tubulin-Different-Phenotype (%) [5]: 7%
- Total Cell Count [5]: 187
- Population Apoptotic (%) [6]: 25%
- Population Fragmented Nuclei (%) [6]: 51%
- Population Healthy Nuclei (%) [6]: 41%
- Population Hoechst High Intensity Objects (%) [6]: 29%
- Population Membrane Permeable-Phenotype (%) [6]: 4%
- Population Mitochondria Different-Phenotype (%) [6]: 8%
- Population Mitotic Cells (%) [6]: 75%
- Population Normal (%) [6]: 70%
- Population Pyknosed Nuclei (%) [6]: 6%
- Population Tubulin-Different-Phenotype (%) [6]: 12%
- Total Cell Count [6]: 82
- Population Apoptotic (%) [7]: 56%
- Population Fragmented Nuclei (%) [7]: 30%
- Population Healthy Nuclei (%) [7]: 47%
- Population Hoechst High Intensity Objects (%) [7]: 20%
- Population Membrane Permeable-Phenotype (%) [7]: 4%
- Population Mitochondria Different-Phenotype (%) [7]: 10%
- Population Mitotic Cells (%) [7]: 43%
- Population Normal (%) [7]: 79%
- Population Pyknosed Nuclei (%) [7]: 21%
- Population Tubulin-Different-Phenotype (%) [7]: 21%
- Total Cell Count [7]: 241
- Population Apoptotic (%) [8]: 100%
- Population Fragmented Nuclei (%) [8]: 61%
- Population Healthy Nuclei (%) [8]: 35%
- Population Hoechst High Intensity Objects (%) [8]: 29%
- Population Membrane Permeable-Phenotype (%) [8]: 9%
- Population Mitochondria Different-Phenotype (%) [8]: 9%
- Population Mitotic Cells (%) [8]: 0%
- Population Normal (%) [8]: 70%
- Population Pyknosed Nuclei (%) [8]: 3%
- Population Tubulin-Different-Phenotype (%) [8]: 28%
- Total Cell Count [8]: 84
